Test results from ChEMBL document CHEMBL5724801, “EUbOPEN Chemogenomics Library - Multiplex” (2024).
Where “and” joins values, the source holds several entries; their conditions need not be identical. Identical values can stand only once. Non-standard residues stand in square brackets, D forms with d. Residues, ends and D or L forms follow the SMILES beside them.

Legend:
Fibroblast = assay: Multiplex assay against human fibroblast; assay type: toxicity, cell-based
In short: (§1)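 Cells stained live at seeding with Hoechst33342, BioTracker Green Microtubule Cytoskeleton Dye, MitoTracker Red and Annexin V Alexa Fluor 680 were imaged on a CQ1 microscope at 37°C and 5% CO2 after compound addition. Their classification by CellPathfinder machine-learning gating ran from Hoechst high-intensity objects versus normal cells, to healthy, pyknosed or fragmented nuclei among normal cells, to mitotic or apoptotic among pyknosed cells. Tubulin, mitochondrial-mass and membrane-permeability phenotypes are per cents of healthy-nucleus cells.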

HEK-293T = assay: Multiplex assay against HEK293T; assay type: toxicity, cell-based; conditions: human; in short: as §1
[1] = 12 h, 1 µM, compound concentration 1 uM
[2] = 12 h, 10 µM, compound concentration 10 uM
[3] = 24 h, 1 µM, compound concentration 1 uM
[4] = 24 h, 10 µM, compound concentration 10 uM
[5] = 48 h, 1 µM, compound concentration 1 uM
[6] = 48 h, 10 µM, compound concentration 10 uM

CC(C)C[C@@H]1NC(=O)[C@@H](C(C)C)NC(=O)[C@@H]2CCCN2C(=O)[C@@H](CC(=O)O)NC(=O)[C@@H](Cc2c[nH]c3ccccc23)NC1=O [BQ-123] (cyclo(L[dW][dD]P[dV]))
Population Apoptotic (%) (Fibroblast; [1]): 57% and 21% | Population Fragmented Nuclei (%) (Fibroblast; [1]): 18% and 22% | Population Healthy Nuclei (%) (Fibroblast; [1]): 68% and 58% | Population Hoechst High Intensity Objects (%) (Fibroblast; [1]): 0% and 3% | Population Membrane Permeable-Phenotype (%) (Fibroblast; [1]): 1% and 5% | Population Mitochondria Different-Phenotype (%) (Fibroblast; [1]): 11% and 2% | Population Mitotic Cells (%) (Fibroblast; [1]): 42% and 78% | Population Normal (%) (Fibroblast; [1]): 100% and 96% | Population Pyknosed Nuclei (%) (Fibroblast; [1]): 13% and 18% | Population Tubulin-Different-Phenotype (%) (Fibroblast; [1]): 31% | Total Cell Count (Fibroblast; [1]): 105 and 157 | Population Apoptotic (%) (Fibroblast; [2]): 48% and 33% | Population Fragmented Nuclei (%) (Fibroblast; [2]): 15% and 30% | Population Healthy Nuclei (%) (Fibroblast; [2]): 65% and 48% | Population Hoechst High Intensity Objects (%) (Fibroblast; [2]): 2% | Population Membrane Permeable-Phenotype (%) (Fibroblast; [2]): 0% and 4% | Population Mitochondria Different-Phenotype (%) (Fibroblast; [2]): 9% and 3% | Population Mitotic Cells (%) (Fibroblast; [2]): 52% and 66% | Population Normal (%) (Fibroblast; [2]): 97% | Population Pyknosed Nuclei (%) (Fibroblast; [2]): 18% and 20% | Population Tubulin-Different-Phenotype (%) (Fibroblast; [2]): 33% and 46% | Total Cell Count (Fibroblast; [2]): 136 and 134 | Population Apoptotic (%) (Fibroblast; [3]): 53% and 24% | Population Fragmented Nuclei (%) (Fibroblast; [3]): 19% and 23% | Population Healthy Nuclei (%) (Fibroblast; [3]): 66% and 57% | Population Hoechst High Intensity Objects (%) (Fibroblast; [3]): 1% and 6% | Population Membrane Permeable-Phenotype (%) (Fibroblast; [3]): 0% and 3% | Population Mitochondria Different-Phenotype (%) (Fibroblast; [3]): 5% and 3% | Population Mitotic Cells (%) (Fibroblast; [3]): 46% and 75% | Population Normal (%) (Fibroblast; [3]): 98% and 93% | Population Pyknosed Nuclei (%) (Fibroblast; [3]): 14% and 18% | Population Tubulin-Different-Phenotype (%) (Fibroblast; [3]): 24% and 25% | Total Cell Count (Fibroblast; [3]): 107 and 166 | Population Apoptotic (%) (Fibroblast; [4]): 50% and 29% | Population Fragmented Nuclei (%) (Fibroblast; [4]): 19% and 27% | Population Healthy Nuclei (%) (Fibroblast; [4]): 64% and 50% | Population Hoechst High Intensity Objects (%) (Fibroblast; [4]): 8% and 0% | Population Membrane Permeable-Phenotype (%) (Fibroblast; [4]): 1% and 11% | Population Mitochondria Different-Phenotype (%) (Fibroblast; [4]): 5% and 3% | Population Mitotic Cells (%) (Fibroblast; [4]): 50% and 70% | Population Normal (%) (Fibroblast; [4]): 91% and 99% | Population Pyknosed Nuclei (%) (Fibroblast; [4]): 15% and 22% | Population Tubulin-Different-Phenotype (%) (Fibroblast; [4]): 32% and 50% | Total Cell Count (Fibroblast; [4]): 123 | Population Apoptotic (%) (Fibroblast; [5]): 50% and 52% | Population Fragmented Nuclei (%) (Fibroblast; [5]): 18% and 28% | Population Healthy Nuclei (%) (Fibroblast; [5]): 70% and 56% | Population Hoechst High Intensity Objects (%) (Fibroblast; [5]): 3% and 4% | Population Membrane Permeable-Phenotype (%) (Fibroblast; [5]): 0% and 2% | Population Mitochondria Different-Phenotype (%) (Fibroblast; [5]): 12% and 4% | Population Mitotic Cells (%) (Fibroblast; [5]): 50% and 48% | Population Normal (%) (Fibroblast; [5]): 96% and 95% | Population Pyknosed Nuclei (%) (Fibroblast; [5]): 11% and 15% | Population Tubulin-Different-Phenotype (%) (Fibroblast; [5]): 25% and 39% | Total Cell Count (Fibroblast; [5]): 109 and 172 | Population Apoptotic (%) (Fibroblast; [6]): 70% and 46% | Population Fragmented Nuclei (%) (Fibroblast; [6]): 26% and 45% | Population Healthy Nuclei (%) (Fibroblast; [6]): 59% and 42% | Population Hoechst High Intensity Objects (%) (Fibroblast; [6]): 5% and 6% | Population Membrane Permeable-Phenotype (%) (Fibroblast; [6]): 1% and 9% | Population Mitochondria Different-Phenotype (%) (Fibroblast; [6]): 5% and 3% | Population Mitotic Cells (%) (Fibroblast; [6]): 29% and 53% | Population Normal (%) (Fibroblast; [6]): 94% and 93% | Population Pyknosed Nuclei (%) (Fibroblast; [6]): 13% and 12% | Population Tubulin-Different-Phenotype (%) (Fibroblast; [6]): 38% and 51% | Total Cell Count (Fibroblast; [6]): 129 and 130 | Population Apoptotic (%) (HEK-293T; [1]): 46% | Population Fragmented Nuclei (%) (HEK-293T; [1]): 7% and 5% | Population Healthy Nuclei (%) (HEK-293T; [1]): 80% and 82% | Population Hoechst High Intensity Objects (%) (HEK-293T; [1]): 4% and 7% | Population Membrane Permeable-Phenotype (%) (HEK-293T; [1]): 0% | Population Mitochondria Different-Phenotype (%) (HEK-293T; [1]): 39% and 59% | Population Mitotic Cells (%) (HEK-293T; [1]): 53% | Population Normal (%) (HEK-293T; [1]): 95% and 92% | Population Pyknosed Nuclei (%) (HEK-293T; [1]): 11% | Population Tubulin-Different-Phenotype (%) (HEK-293T; [1]): 32% and 19% | Total Cell Count (HEK-293T; [1]): 376 and 392 | Population Apoptotic (%) (HEK-293T; [2]): 30% and 71% | Population Fragmented Nuclei (%) (HEK-293T; [2]): 7% and 5% | Population Healthy Nuclei (%) (HEK-293T; [2]): 78% | Population Hoechst High Intensity Objects (%) (HEK-293T; [2]): 7% and 11% | Population Membrane Permeable-Phenotype (%) (HEK-293T; [2]): 0% | Population Mitochondria Different-Phenotype (%) (HEK-293T; [2]): 48% and 65% | Population Mitotic Cells (%) (HEK-293T; [2]): 69% and 28% | Population Normal (%) (HEK-293T; [2]): 92% and 88% | Population Pyknosed Nuclei (%) (HEK-293T; [2]): 14% and 16% | Population Tubulin-Different-Phenotype (%) (HEK-293T; [2]): 31% and 22% | Total Cell Count (HEK-293T; [2]): 387 and 265 | Population Apoptotic (%) (HEK-293T; [3]): 26% and 40% | Population Fragmented Nuclei (%) (HEK-293T; [3]): 10% and 7% | Population Healthy Nuclei (%) (HEK-293T; [3]): 79% and 82% | Population Hoechst High Intensity Objects (%) (HEK-293T; [3]): 3% and 5% | Population Membrane Permeable-Phenotype (%) (HEK-293T; [3]): 0% | Population Mitochondria Different-Phenotype (%) (HEK-293T; [3]): 27% and 35% | Population Mitotic Cells (%) (HEK-293T; [3]): 73% and 59% | Population Normal (%) (HEK-293T; [3]): 96% and 94% | Population Pyknosed Nuclei (%) (HEK-293T; [3]): 9% | Population Tubulin-Different-Phenotype (%) (HEK-293T; [3]): 21% and 14%
